From ChEMBL document CHEMBL4680084, “New β-Lactam Derivatives Modulate Cell Adhesion and Signaling Mediated by RGD-Binding and Leukocyte Integrins” (J Med Chem, 2016)
pEC50, pIC50: −log10 of the molar value. Calls of active or inactive are those of the source. No cut-off for these calls is given here.

What was measured:
HEL = assay: Toxicity in human HEL cells assessed as induction of cell necrosis and/or apoptosis incubated for 3 hrs by annexin V-PE and 7-AAD staining based by flow cytometry
Procedure, shortened: (§1)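 After 3 h incubation, cells resuspended in complete medium and stained with annexin V-PE/7-AAD reagent for 20 min at room temperature in the dark. Flow cytometry sorted cells into viable, early apoptotic and late apoptotic/necrotic populations.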

MCF7 = assay: Toxicity in human MCF7 cells assessed as induction of cell necrosis and/or apoptosis incubated for 3 hrs by annexin V-PE and 7-AAD staining based by flow cytometry; conditions: mcf7, 3 h; procedure, shortened: as §1
SK-MEL-24 = assay: Toxicity in human SK-MEL-24 cells assessed as induction of cell necrosis and/or apoptosis incubated for 3 hrs by annexin V-PE and 7-AAD staining based by flow cytometry; conditions: sk-mel-24, 3 h; procedure, shortened: as §1
Integrin alpha-4/beta-1 [1] = molecular target: T1, Integrin alpha-4/beta-1 (Homo sapiens, UniProt P05556+P13612); assay: Inhibition of fibronectin binding to […] isolated from human Jurkat E6.1 cells incubated for 1 hr by scintillation-proximity assay based competitive solid-phase binding assay; format: tissue-based
Integrin alpha-4/beta-1 [2] = molecular target: T1, Integrin alpha-4/beta-1; assay: Antagonist activity at alpha4beta1 in human Jurkat E6.1 cells assessed as reduction in cell adhesion to VCAM1 pre-incubated for 30 mins before VCAM1 and further incubated for 30 mins by […]; format: cell-based
Integrin alpha-V/beta-3 [3] = molecular target: T2, Integrin alpha-V/beta-3 (Homo sapiens, UniProt P05106+P06756); assay: Inhibition of fibronectin binding to human recombinant alphaVbeta3 expressed in HEK293 cells incubated for 1 hr by […] competitive solid-phase binding assay; format: cell-based
Integrin alpha-5/beta-1 [4] = molecular target: T3, Integrin alpha-5/beta-1 (Homo sapiens, UniProt P05556+P08648); assay: Antagonist activity at alpha5beta1 in human K562 cells assessed as reduction in cell adhesion to fibronectin pre-incubated for 30 mins before fibronectin and further incubated for 1 hr by nitrophenyl-N-acetyl-beta-D-glucosaminide substrate based chromogenic assay
Procedure, shortened: (§2)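 Compound or methanol vehicle pre-incubated with cells for 30 min at room temperature. Cells then plated on wells coated overnight at 4 °C with fibronectin 10 µg/mL (SK-MEL-24, K562, HT-29) or fibrinogen 10 µg/mL (MCF7, HEL). Seeding was 50,000 cells/well, or 100000 for HEL. Adhesion ran 1 h at room temperature. Wells washed with 1% BSA/PBS. Adherent cells read by hexosaminidase substrate, absorbance 405 nm. Quadruplicate, at least three repeats.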

Integrin alpha-5/beta-1 [5] = molecular target: T3, Integrin alpha-5/beta-1; assay: Inhibition of fibronectin binding to alpha5beta1 isolated from human K562 cells incubated for 1 hr by […] competitive solid-phase binding assay; format: tissue-based
Procedure, shortened: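 Plates coated overnight at 4 °C in carbonate buffer pH 9.6 with fibronectin 0.5 µg/mL (αvβ3, αvβ6, α5β1), fibrinogen 10 µg/mL (αIIbβ3, αvβ5) or ICAM-1 (αLβ2). Blocked 1 h in buffer containing Ca/Mg/Mn 1 mM each and 1% BSA. Purified integrin (3–10 µg/mL) incubated with compound (10⁻⁴–10⁻¹⁰ M) 1 h at room temperature. Bound integrin detected with primary antibody then AlexaFluor488 secondary, Ex485/Em535. Duplicate, at least three repeats.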

Integrin alpha-4/beta-1 [6] = molecular target: T1, Integrin alpha-4/beta-1; assay: Antagonist activity at alpha4beta1 in human Jurkat E6.1 cells assessed as reduction in VCAM-1 induced ERK1/2 phosphorylation at 1 to 100 pM by Western blot analysis; format: cell-based; conditions: filed as antagonist, dose 1-100 pM
Integrin alpha-5/beta-1 [7] = molecular target: T3, Integrin alpha-5/beta-1; assay: Antagonist activity at alpha5beta1 in human K562 cells assessed as assessed as reduction in ERK1/2 phosphorylation at 1 to 100 nM by Western blot analysis; format: cell-based; conditions: filed as antagonist, dose 1-100 nM
Integrin alpha-4/beta-1 [8] = molecular target: T1, Integrin alpha-4/beta-1; assay: Antagonist activity at alpha4beta1 in human Jurkat E6.1 cells assessed as reduction in exposure of HUTS-21 epitope measured by mAb binding; format: cell-based; conditions: filed as antagonist
Procedure, shortened: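 Jurkat E6.1 cells at 10⁶/mL in 1% BSA/HBSS incubated 30 min at 37 °C with compound. PE-labelled HUTS-21 mAb then added for 45 min at room temperature. Cells washed, 10,000 analysed by flow cytometry. MFI corrected to isotype control set to 0. Four independent experiments in duplicate.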

K562 = assay: Toxicity in human K562 cells assessed as induction of cell necrosis and/or apoptosis incubated for 3 hrs by annexin V-PE and 7-AAD staining based by flow cytometry; conditions: k562, 3 h; procedure, shortened: as §1
Integrin alpha-V/beta-6 [9] = molecular target: T4, Integrin alpha-V/beta-6 (Homo sapiens, UniProt P06756+P18564); assay: Inhibition of fibronectin binding to alphaVbeta6 isolated form human HT-29 cells incubated for 1 hr by […] competitive solid-phase binding assay; format: tissue-based
HT-29 = assay: Toxicity in human HT-29 cells assessed as induction of cell necrosis and/or apoptosis incubated for 3 hrs by annexin V-PE and 7-AAD staining based by flow cytometry; conditions: ht-29, 3 h; procedure, shortened: as §1
[10] = molecular target: T5, Integrin alpha-IIb/beta-3 (Homo sapiens, UniProt P05106+P08514); assay: Antagonist activity at alpha2bbeta3 in human HEL cells assessed as reduction in cell adhesion to fibrinogen pre-incubated for 30 mins before fibrinogen and further incubated for 1 hr by nitrophenyl-N-acetyl-beta-D-glucosaminide substrate based chromogenic assay
Procedure, shortened: (§3)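 Compound or methanol vehicle pre-incubated with cells for 30 min at room temperature. Cells then plated on wells coated overnight at 4 °C with fibronectin 10 µg/mL (SK-MEL-24, K562, HT-29) or fibrinogen 10 µg/mL (MCF7, HEL). Seeding was 50,000 cells/well, or 100000 for HEL. Adhesion ran 1 h at room temperature. Wells washed with 1% BSA/PBS. Quadruplicate, at least three repeats.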

Integrin alpha-V/beta-5 [11] = molecular target: T6, Integrin alpha-V/beta-5 (Homo sapiens, UniProt P06756+P18084); assay: Antagonist activity at alphaVbeta5 in human MCF7 cells assessed as reduction in cell adhesion to fibrinogen pre-incubated for 30 mins before fibrinogen and further incubated for 1 hr by nitrophenyl-N-acetyl-beta-D-glucosaminide substrate based chromogenic assay; procedure, shortened: as §3
[12] = molecular target: T7, Integrin alpha-L/beta-2 (LFA-1) (Homo sapiens, UniProt P05107+P20701); assay: Agonist activity at alphaLbeta2 in human Jurkat E6.1 cells assessed as increase in cell adhesion to ICAM1 pre-incubated for 30 mins before ICAM1 and further incubated for 30 mins by […]; format: cell-based
Procedure, shortened: (§4)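 Jurkat E6.1 cells labelled with CellTracker green CMFDA (12.5 µM, 30 min, 37 °C), washed, then pre-incubated 30 min at 37 °C with compound or methanol. Plated at 500,000/well on VCAM-1 (α4β1) or ICAM-1 (αLβ2) coated wells (5 µg/mL) for 30 min at 37 °C. Cells lysed in 0.5% Triton X-100; fluorescence read Ex485/Em535. Quadruplicate, at least three repeats.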

Integrin alpha-V/beta-6 [13] = molecular target: T4, Integrin alpha-V/beta-6; assay: Agonist activity at alphaVbeta6 in human HT-29 cells assessed as increase in cell adhesion to fibronectin pre-incubated for 30 mins before fibronectin and further incubated for 1 hr by nitrophenyl-N-acetyl-beta-D-glucosaminide substrate based chromogenic assay; procedure, shortened: as §2
Integrin alpha-4/beta-1 [14] = molecular target: T1, Integrin alpha-4/beta-1; assay: Antagonist activity at alpha4beta1 in human Jurkat E6.1 cells assessed as reduction in VCAM-1 induced ERK1/2 phosphorylation at 1 to 100 nM by Western blot analysis; format: cell-based; conditions: filed as antagonist, dose 1-100 nM
[15] = molecular target: T5, Integrin alpha-IIb/beta-3; assay: Agonist activity at alpha2bbeta3 in human HEL cells assessed as increase in cell adhesion to fibrinogen pre-incubated for 30 mins before fibrinogen and further incubated for 1 hr by nitrophenyl-N-acetyl-beta-D-glucosaminide substrate based chromogenic assay; procedure, shortened: as §3
Integrin alpha-V/beta-5 [16] = molecular target: T6, Integrin alpha-V/beta-5; assay: Agonist activity at alphaVbeta5 in human MCF7 cells assessed as increase in cell adhesion to fibrinogen pre-incubated for 30 mins before fibrinogen and further incubated for 1 hr by nitrophenyl-N-acetyl-beta-D-glucosaminide substrate based chromogenic assay; procedure, shortened: as §2
Integrin alpha-V/beta-5 [17] = molecular target: T6, Integrin alpha-V/beta-5; assay: Inhibition of fibrinogen binding to alphaVbeta5 isolated form human mCf7 cells incubated for 1 hr by […] competitive solid-phase binding assay
Integrin alpha-V/beta-6 [18] = molecular target: T4, Integrin alpha-V/beta-6; assay: Antagonist activity at alphaVbeta6 in human HT-29 cells assessed as reduction in cell adhesion to fibronectin pre-incubated for 30 mins before fibronectin and further incubated for 1 hr by nitrophenyl-N-acetyl-beta-D-glucosaminide substrate based chromogenic assay; procedure, shortened: as §3
[19] = molecular target: T7, Integrin alpha-L/beta-2 (LFA-1); assay: Antagonist activity at alphaLbeta2 in human Jurkat E6.1 cells assessed as reduction in cell adhesion to ICAM1 pre-incubated for 30 mins before ICAM1 and further incubated for 30 mins by […]; format: cell-based; procedure, shortened: as §4
Integrin alpha-V/beta-3 [20] = molecular target: T2, Integrin alpha-V/beta-3; assay: Antagonist activity at alphaVbeta3 in human SK-MEL-24 cells assessed as reduction in cell adhesion to fibronectin pre-incubated for 30 mins before fibronectin and further incubated for 1 hr by nitrophenyl-N-acetyl-beta-D-glucosaminide substrate based chromogenic assay; procedure, shortened: as §3
Integrin alpha-4/beta-1 [21] = molecular target: T1, Integrin alpha-4/beta-1; assay: Agonist activity at alpha4beta1 in human Jurkat E6.1 cells assessed as increase in cell adhesion to VCAM1 pre-incubated for 30 mins before VCAM1 and further incubated for 30 mins by […]; format: cell-based; procedure, shortened: as §4
Integrin alpha-5/beta-1 [22] = molecular target: T3, Integrin alpha-5/beta-1; assay: Agonist activity at alpha5beta1 in human K562 cells assessed as increase in cell adhesion to fibronectin pre-incubated for 30 mins before fibronectin and further incubated for 1 hr by nitrophenyl-N-acetyl-beta-D-glucosaminide substrate based chromogenic assay; procedure, shortened: as §2
Integrin alpha-V/beta-3 [23] = molecular target: T2, Integrin alpha-V/beta-3; assay: Antagonist activity at alphaVbeta3 in human SK-MEL-24 cells assessed as reduction in cell adhesion to fibronectin at 10 to 10000 nM pre-incubated for 30 mins before fibronectin and further incubated for 1 hr by nitrophenyl-N-acetyl-beta-D-glucosaminide substrate based chromogenic assay; conditions: filed as antagonist, dose 10-10000 nM, time 90.0 min
Procedure, shortened: (§5)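 SK-MEL-24 cells pre-incubated 30 min at room temperature with compound (1×10^-10–1×10^-4 M) or methanol, then plated at 50,000/well on fibronectin (10 µg/mL) coated wells for 1 h at room temperature. Adherent cells quantified by 4-nitrophenyl-N-acetyl-glucosaminide hydrolysis, absorbance 405 nm. Quadruplicate, at least three repeats; IC50/EC50 derived.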

Integrin alpha-V/beta-3 [24] = molecular target: T2, Integrin alpha-V/beta-3; assay: Agonist activity at alphaVbeta3 in human SK-MEL-24 cells assessed as increase in cell adhesion to fibronectin at 10 to 10000 nM pre-incubated for 30 mins before fibronectin and further incubated for 1 hr by nitrophenyl-N-acetyl-beta-D-glucosaminide substrate based chromogenic assay; conditions: filed as agonist, dose 10-10000 nM, time 90.0 min; procedure, shortened: as §5

SMILES | Activity (HEL) | Activity (MCF7) | Activity (SK-MEL-24) | pIC50 (Integrin alpha-4/beta-1 [2]) | pIC50 (Integrin alpha-5/beta-1 [4]) | Activity (K562) | Activity (HT-29) | pIC50 [10] | pIC50 (Integrin alpha-V/beta-5 [11]) | pEC50 [12] | pEC50 (Integrin alpha-V/beta-6 [13]) | pEC50 [15] | pEC50 (Integrin alpha-V/beta-5 [16]) | pIC50 (Integrin alpha-V/beta-6 [18]) | pIC50 [19] | also measured
Cc1ccccc1NC(=O)N1C(=O)C[C@H]1C(=O)O | Non-Toxic | Non-Toxic | Non-Toxic | 8.86 | 6.80 | Non-Toxic | Non-Toxic | < 5.30 | < 5.30 | < 5.30 | < 5.30 | < 5.30 | < 5.30 | < 5.30 | < 5.30 | pIC50 (Integrin alpha-4/beta-1 [1]): 8.96; pIC50 (Integrin alpha-V/beta-3 [3]): 6.55; pIC50 (Integrin alpha-5/beta-1 [5]): 6.94; Activity (Integrin alpha-4/beta-1 [6]): Dose-dependent effect; Activity (Integrin alpha-5/beta-1 [7]): Dose-dependent effect; Activity (Integrin alpha-4/beta-1 [8]): Dose-dependent effect; pIC50 (Integrin alpha-V/beta-6 [9]): < 6.00; Activity (Integrin alpha-4/beta-1 [14]): Active; pIC50 (Integrin alpha-V/beta-5 [17]): < 6.00; pIC50 (Integrin alpha-V/beta-3 [20]): 6.45
Cc1ccccc1NC(=O)N1C(=O)C[C@H]1C(=O)NCCC(=O)O | Non-Toxic | Non-Toxic | Non-Toxic | < 5.30 | < 5.30 | Non-Toxic | Non-Toxic | < 5.30 | < 5.30 | < 5.30 | < 5.30 | < 5.30 | < 5.30 | < 5.30 | < 5.30 | pEC50 (Integrin alpha-4/beta-1 [21]): < 5.30; pEC50 (Integrin alpha-5/beta-1 [22]): < 5.30; Activity (Integrin alpha-V/beta-3 [23]): Active; Activity (Integrin alpha-V/beta-3 [24]): Active
